The sample as a whole holds a higher share of hits than the screen did.
CHOP inh: CHOP inhibition in unfolded protein response | 220,000 tested, 3.8% active | CHO-K1 CHOP-promoter luciferase, tunicamycin-induced, 15-18 h | inhibition, % at 10 µM;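 active means compounds that reduced the stress-induced luciferase reporter signal by more than about 70% of percent inhibition, limit read from the data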;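 further: 0% = tunicamycin plus vehicle and 100% = wells without tunicamycin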
TbMetRS inhib: blocks T. brucei methionyl-tRNA synthetase activity. purified T. brucei MetRS, ATP depletion, Kinase-Glo luminescence. inhibition, % at 11.9 µM. 360,000 tested, 0.4% active. AID 624268;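 active means inhibition above a per-plate cutoff of the control wells' mean inhibition plus 3 SD, cut at about 5.5% in these data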;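 further: 0% = DMSO wells median and 100% = median of wells with control inhibitor compound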
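Dosing: 11.9 µM compound single dose, 0.9% DMSO; Assay system: purified T. brucei MetRS enzyme; Measured by: Kinase-Glo luciferase luminescence reporting remaining unconsumed ATP; Schedule: 15 min plus 2 h at 25 °C.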
V-ATPase pH: regulators of yeast V-ATPase proton transport; S. cerevisiae, pHLuorin cytosolic pH fluorescence; response, % at 10 µM; 350,000 tested, 0.37% active; AID 504577; in the data active means response mostly above about 7.3%, no sharp cut-off; inactive means mostly below about 5.4%; further: actives read high
CHOP UPR activ: activators of apoptotic arm of unfolded protein response (CHOP); 330,000 tested, 0.34% active; CHO-CHOP luciferase reporter, UPR activation, luminescence; percent of tunicamycin response over DMSO baseline; activation, % at 10 µM;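 active means at 10 µM dose, activation of 40% or more, normalized to positive control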;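 further: 100% = tunicamycin at 10 µg/mL and 0% = DMSO alone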
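System: CHO-CHOP luciferase reporter cell line | Buffer or medium: F12 medium containing 10% fetal bovine serum | Doses: One dose, 10 µM in 0.5% DMSO | Times: 6 h compound exposure at 37 °C after overnight seeding | Signal: Luciferase luminescence | Read-out: % activation vs tunicamycin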
XBP1 UPR activ: activators of adaptive arm of unfolded protein response (XBP1); CHO-XBP1 luciferase reporter, IRE1-XBP1 UPR activation, luminescence; percent of tunicamycin response, DMSO as zero; activation, % at 20 µM; 330,000 tested, 0.33% active; AID 463104;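 active means versus positive control, 20 µM dose yields 30% or more activation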;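 further: 100% = tunicamycin at 10 µg/mL and 0% = DMSO only wells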
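Assay system: CHO-XBP1 luciferase reporter cells; Schedule: 6 h treatment, 37 °C; Detection: glow luminescence from Steady-Glo reagent; Benchmarks: high control tunicamycin 10 µg/mL final, low control DMSO vehicle only.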
Starred values were filed as active, the others as inactive.

O=C(NCCC(F)(F)F)c1cccc2c(-c3ccc(F)c(F)c3)coc12 was read as TbMetRS inhib 0.2.
Screening CN(C)C1(CNC(=O)C2CCN(S(=O)(=O)c3c(Cl)cccc3Cl)CC2)CCCCC1 returned TbMetRS inhib -0.1, V-ATPase pH -1.5, CHOP UPR activ -1.3 and XBP1 UPR activ -0.8.
Cc1ccc(NC(=O)c2ccc(-n3cccn3)c([N+](=O)[O-])c2)cc1C was read as CHOP inh -11.0, TbMetRS inhib 1.3, V-ATPase pH 8.0, CHOP UPR activ 4.4 and XBP1 UPR activ 0.8.
For O=C1C(NS(=O)(=O)c2cccs2)=C(N2CCN(c3cccc(Cl)c3)CC2)C(=O)c2ccccc21 the results were CHOP inh 72.7*, TbMetRS inhib -0.1, CHOP UPR activ 0.9 and XBP1 UPR activ 2.8.
For CC(=O)Nc1ccc(S(=O)(=O)Nc2ccccc2N2CCOCC2)cc1 the results were TbMetRS inhib -0.6, V-ATPase pH 1.5, CHOP UPR activ 0.4 and XBP1 UPR activ -2.1.
CC(C)CN(CC(C)C)CC(O)COc1ccccc1Br (stereo not drawn) was read as CHOP inh 84.7*, TbMetRS inhib -0.4, V-ATPase pH 0.6, CHOP UPR activ 0.3 and XBP1 UPR activ -0.9.
Screening Cc1cc2cccc(C)c2nc1SCC(=O)N(C)c1nc(-c2ccccc2)cs1 returned CHOP inh 17.2, TbMetRS inhib -0.3, V-ATPase pH 7.0, CHOP UPR activ -2.3 and XBP1 UPR activ -1.4.
For CCc1ccc(OCc2nnc(NC(=O)c3cccs3)s2)cc1 the results were CHOP inh 71.6*, TbMetRS inhib -0.6, V-ATPase pH 0.3, CHOP UPR activ 0.2 and XBP1 UPR activ -2.4.
`CC(=O)c1ccc(NC(=O)Nc2ccncc2)cc1` gave CHOP inh -12.5, TbMetRS inhib -0.6, V-ATPase pH -2.6, CHOP UPR activ 0.8 and XBP1 UPR activ -0.4.
`COC(=O)c1ccccc1-c1c2ccc(=N)cc-2oc2cc(N)ccc12` gave TbMetRS inhib -0.5, V-ATPase pH 454.2*, CHOP UPR activ -0.7 and XBP1 UPR activ -2.5.
Screening COc1ccc(N2CCC(CNS(=O)(=O)c3cccc(C(F)(F)F)c3)C2)cc1 (stereo not drawn) returned CHOP inh 74.2*, TbMetRS inhib -0.5, V-ATPase pH -0.7, CHOP UPR activ -2.9 and XBP1 UPR activ -5.5.
For C(=NOCCc1ccccc1)c1ccccn1 the results were TbMetRS inhib -0.2 and V-ATPase pH -2.1.
CC(=O)Nc1c(C(=O)c2ccc(F)cc2)oc2ccccc12 was read as CHOP inh 14.1, TbMetRS inhib -0.3, V-ATPase pH 2.2, CHOP UPR activ -3.2 and XBP1 UPR activ 0.6.
`CCc1ccc2[nH]c(=O)c(CN(Cc3ccccc3OC)C(=O)Nc3ccccc3OC)cc2c1` gave CHOP inh 71.1*, TbMetRS inhib -1.0, V-ATPase pH -5.2, CHOP UPR activ 2.3 and XBP1 UPR activ 4.4.
For CC1(C(=O)NCCC#N)CCN1C(=O)CC(c1ccccc1)c1ccccc1 (stereo not drawn) the results were TbMetRS inhib 0.1.
COC(=O)c1ccc(CNC(=O)C(NC(=O)c2ccco2)C(C)C)cc1 (stereo not drawn) was read as TbMetRS inhib -0.5, V-ATPase pH -2.5, CHOP UPR activ 1.6 and XBP1 UPR activ -3.4.
`NC(=O)NC(=O)C(c1ccccc1)N1CCN(S(=O)(=O)Cc2ccccc2)CC1` (stereo not drawn) gave TbMetRS inhib -0.6, V-ATPase pH -2.3, CHOP UPR activ 0.2 and XBP1 UPR activ -2.5.
For CCn1c(SCC(=O)Nc2cccc(S(=O)(=O)N(C)c3ccccc3)c2)nnc1C1CC1 the results were TbMetRS inhib -0.4, V-ATPase pH 2.2, CHOP UPR activ -1.1 and XBP1 UPR activ -4.5.
For CCOc1ccc(OCCSc2nnnn2C2CCCCC2)cc1 the results were CHOP inh 79.8*, TbMetRS inhib -1.0, V-ATPase pH -1.6, CHOP UPR activ -0.4 and XBP1 UPR activ -0.8.
`Cc1ccsc1-c1nc(-c2ccccc2)c(-c2ccccc2)[nH]1` gave CHOP inh 82.3*, TbMetRS inhib 0.6, V-ATPase pH 0.8, CHOP UPR activ 1.9 and XBP1 UPR activ 1.0.
For O=C(Cc1cccs1)Nc1cccc(-c2nc3ccccc3o2)c1 the results were CHOP inh 90.5*, TbMetRS inhib 0.1, V-ATPase pH 3.3, CHOP UPR activ 1.8 and XBP1 UPR activ 1.1.
Cc1cccn2cc(-c3ccc(S(=O)(=O)N4CCOCC4)cc3)nc12 was read as CHOP inh 70.8*, TbMetRS inhib -0.1, V-ATPase pH 0.9, CHOP UPR activ -1.1 and XBP1 UPR activ 0.6.
Screening O=C(COc1ccc(C(=O)Nc2ccc(Cl)cc2)cc1)NCc1ccccc1 returned CHOP inh 77.5*, TbMetRS inhib 0.2, V-ATPase pH -2.0, CHOP UPR activ -0.1 and XBP1 UPR activ -0.7.
Screening O=C(N/N=C/c1cc([N+](=O)[O-])ccc1O)c1cc(-c2ccccc2)nc2ccccc12 returned CHOP inh 58.0, TbMetRS inhib -0.3, V-ATPase pH 2.6, CHOP UPR activ 4.2 and XBP1 UPR activ 1.0.
`Cc1ccc2nc(-c3ccc4c(c3)OCCO4)cn2c1` gave CHOP inh 93.5*, TbMetRS inhib -0.7, V-ATPase pH 2.5, CHOP UPR activ -10.0 and XBP1 UPR activ -8.3.
Screening CCOc1cc(C)c(C(C)C)cc1S(=O)(=O)n1ccc(C)n1 returned CHOP inh 77.3*, TbMetRS inhib -1.0, V-ATPase pH 1.9, CHOP UPR activ 0.7 and XBP1 UPR activ -1.1.
Screening Cc1nc2nc(NCc3cccs3)nn2c(C)c1Cl returned CHOP inh 6.3, TbMetRS inhib 0.5, V-ATPase pH 3.1, CHOP UPR activ 0.1 and XBP1 UPR activ 0.2.
CCCOc1ccc(F)cc1-c1cc(C(=O)Nc2ccccc2)[nH]n1 was read as TbMetRS inhib -0.2.
For CCCC1(c2ccccc2)NC(=O)N(CC(=O)Nc2sc(-c3ccccc3)cc2C(=O)OCC)C1=O (stereo not drawn) the results were CHOP inh 85.2*, TbMetRS inhib 0.4, V-ATPase pH 4.2, CHOP UPR activ 1.3 and XBP1 UPR activ 4.1.
Screening CCC(=O)Nc1cc2c3c(c1)CCC(=O)N3CCC2 returned TbMetRS inhib 0.8, V-ATPase pH -0.4, CHOP UPR activ -0.2 and XBP1 UPR activ -1.9.
CCOc1cc(S(=O)(=O)NCc2ccncc2)c(C)cc1C was read as CHOP inh 26.2, TbMetRS inhib -1.0, V-ATPase pH -3.2, CHOP UPR activ -2.4 and XBP1 UPR activ -5.0.
CCOCc1nc2nc(Cl)c(Cl)nc2[nH]1 was read as TbMetRS inhib -0.1 and V-ATPase pH -2.4.
Screening Cc1c(/C=N\NC(=O)C2COc3ccc(C(C)(C)C)cc3O2)c2ccccc2n1C (stereo not drawn) returned CHOP inh 75.6*, TbMetRS inhib -0.4, V-ATPase pH -7.7, CHOP UPR activ 5.1 and XBP1 UPR activ 0.3.

Source: PubChem
